Measurements published in paper PMC4279188 (Theranostics, 2015).

Key:
Akt = assay: Western blot of HUVECs, phosphorylated Akt; format: cell-based, human; conditions: co-treatment with PEG-Ex4
Procedure, shortened: (§1)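 HUVEC lysates were prepared in RIPA buffer and protein was quantified by BCA. Proteins were resolved by SDS-PAGE and transferred to nitrocellulose, then blocked in 5% milk. Blots were probed overnight at 4 °C with anti-VEGF or anti-pAkt plus anti-β-actin, followed by secondary antibodies. Detection was by chemiluminescence on X-ray film. pAkt blots were stripped at 50 °C for 30 min and reprobed for total Akt. Data are mean ± SEM.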

VEGF = assay: Western blot of HUVECs, VEGF; format: cell-based, human; conditions: co-treatment with PEG-Ex4
Procedure, shortened: as §1

[1] = breakdown by dipeptidyl peptidase-4 (DPP4); no reference given for the value; cited from earlier work

Row | Compound | effect of PEG-Ex4 on p-Akt in HUVECs, inhibition by co-treatment (Akt) | effect of PEG-Ex4 on VEGF expression in HUVECs, inhibition by co-treatment (VEGF) | half-life, in words [1]
1 | exendin-4(9-39) | abolished the effect of PEG-Ex4 on p-Akt | abolished | 
2 | O=c1cc(N2CCOCC2)oc2c(-c3ccccc3)cccc12 [LY294002] | abolished the effect of PEG-Ex4 on p-Akt | abolished | 
3 | glucagon-like peptide-1 [GLP-1] |  |  | a few minutes
